The values below come from ChEMBL document CHEMBL4680064, “Natural product inspired optimization of a selective TRPV6 calcium channel inhibitor” (RSC Med Chem, 2020).

Structures are written as SMILES. The source made the active and inactive calls. The calls are words filed in the database; no cut-off is given here.

One data set relates to HEK293. Kind of data set: Effect on cadmium induced toxicity in wild type human HEK293 cells assessed as cell survival at 1 to 10 uM incubated for 24 hrs by XTT assay. To be noted: dose 1-10 µM. The format is functional, cell-based. Summed up:
(§1)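 HEK293 wt or HEK-hTRPV6 cells in DMEM with 10% FBS, glutamine, penicillin/streptomycin and non-essential amino acids. Seeded at 1.5 x 10⁴ cells/well and left 24 h, then given CdCl2 at 50 to 0.05 µM with or without test compound at 1.0 or 10 µM; blank was 0.01% DMSO. Incubation 24 h at 37 °C. XTT/PMS read for 2 h at A450−A650, as % viable versus blank. n = 4/concentration, 2 independent experiments.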

In data set [1] the target is T1, Transient receptor potential cation channel subfamily V member 6 (Homo sapiens) (UniProt Q9H1D0).
T1 sequence (whole entry): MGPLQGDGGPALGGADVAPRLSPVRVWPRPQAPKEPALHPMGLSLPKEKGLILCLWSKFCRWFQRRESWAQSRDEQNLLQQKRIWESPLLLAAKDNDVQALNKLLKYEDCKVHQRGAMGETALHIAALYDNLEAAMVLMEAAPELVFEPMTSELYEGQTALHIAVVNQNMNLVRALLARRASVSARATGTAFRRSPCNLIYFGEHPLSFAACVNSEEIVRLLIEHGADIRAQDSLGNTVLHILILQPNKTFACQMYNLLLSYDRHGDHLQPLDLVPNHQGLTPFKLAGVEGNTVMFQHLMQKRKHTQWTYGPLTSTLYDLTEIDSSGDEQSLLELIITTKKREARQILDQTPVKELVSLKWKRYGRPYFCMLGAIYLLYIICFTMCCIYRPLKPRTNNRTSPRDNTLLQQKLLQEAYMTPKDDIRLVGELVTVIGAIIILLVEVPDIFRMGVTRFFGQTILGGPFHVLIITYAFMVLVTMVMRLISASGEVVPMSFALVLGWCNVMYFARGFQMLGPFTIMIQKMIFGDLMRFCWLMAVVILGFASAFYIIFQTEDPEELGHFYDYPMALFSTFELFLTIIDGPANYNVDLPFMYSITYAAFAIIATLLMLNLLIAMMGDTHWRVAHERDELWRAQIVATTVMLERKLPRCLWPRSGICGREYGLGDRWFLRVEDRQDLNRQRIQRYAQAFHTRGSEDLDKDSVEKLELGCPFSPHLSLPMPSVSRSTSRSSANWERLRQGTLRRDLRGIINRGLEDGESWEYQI
Kind of data set: Inhibition of human TRPV6 expressed in HEK293 cells assessed as reduction in cadmium induced cytotoxicity by measuring increase in cell survival at 10 uM incubated for 24 hrs by XTT assay. The format is cell-based. Summed up: as §1
For orientation: Tetrazolium assays rely on reduction of a dye to a coloured formazan, in cell work by metabolically active cells.

For data set [2], the system named is T47D. The experiment in a line: Antiproliferative activity against human T47D cells assessed as cell growth inhibition at 0.4 to 100 uM after 6 days by XTT assay. The class given is cell-based. The following applies: human, t47d, 144 h, 100 µM; dose 0.4-100 µM, time 6 day. Summed up:
(§2)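 Cells grown in RPMI with 10% FBS, 2 mM L-glutamine, penicillin/streptomycin and 1% non-essential amino acids. Seeded at 5 x 10³ cells/well and left 24 h at 37 °C, then treated at 100 μM to 0.4 μM. Exposure 6 days at 37 °C with fresh treatment medium every 48 h. Doxorubicin 10 μM and DMSO 0.01% served as controls. XTT with 1.25% PMS for 2 h; absorbance at 450 minus 650 nm, as % viable versus DMSO. Curves fitted by four-parameter non-linear regression. Mean ± SEM, n = 3/concentration, ≥3 independent experiments.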

For a further data set, the system named is MCF7. The experiment in a line: Antiproliferative activity against human MCF7 cells assessed as cell growth inhibition at 0.4 to 100 uM after 6 days by XTT assay. The format is cell-based. To be noted: mcf7, 144 h, dose 0.4-100 µM, time 6 day. Summed up: as §2
The test system of a further data set is MDA-MB-231. The experiment in a line: Antiproliferative activity against human MDA-MB-231 cells assessed as cell growth inhibition at 0.4 to 100 uM after 6 days by XTT assay. The format is cell-based. To be noted: mda-mb-231, 144 h, dose 0.4-100 µM, time 6 day. The essentials:
as §2

For a further data set, the system named is SK-OV-3. The experiment in a line: Antiproliferative activity against human SK-OV-3 cells assessed as cell growth inhibition at 0.4 to 100 uM after 6 days by XTT assay. To be noted: human, sk-ov-3, 144 h, 100 µM; dose 0.4-100 µM, time 6 day. The format is cell-based.
Data set [3] concerns T47D. Kind of data set: Cytotoxicity against human T47D cells assessed as induction of cell morphological changes at 100 uM by inverted microscopic analysis. The class given is cell-based. The essentials:
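T47D cells, cultured and treated as in the 6-day XTT proliferation assay, were photographed for morphology after exposure at 100 μM and compared with control cultures.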

Data set [4] can be described thus: Inhibition of rat L-type calcium channel (verapamil site) at 10 uM.
Data set [5] addresses T2, Muscarinic acetylcholine receptor M1 (Homo sapiens, UniProt P11229).
T2 sequence (P11229 whole entry): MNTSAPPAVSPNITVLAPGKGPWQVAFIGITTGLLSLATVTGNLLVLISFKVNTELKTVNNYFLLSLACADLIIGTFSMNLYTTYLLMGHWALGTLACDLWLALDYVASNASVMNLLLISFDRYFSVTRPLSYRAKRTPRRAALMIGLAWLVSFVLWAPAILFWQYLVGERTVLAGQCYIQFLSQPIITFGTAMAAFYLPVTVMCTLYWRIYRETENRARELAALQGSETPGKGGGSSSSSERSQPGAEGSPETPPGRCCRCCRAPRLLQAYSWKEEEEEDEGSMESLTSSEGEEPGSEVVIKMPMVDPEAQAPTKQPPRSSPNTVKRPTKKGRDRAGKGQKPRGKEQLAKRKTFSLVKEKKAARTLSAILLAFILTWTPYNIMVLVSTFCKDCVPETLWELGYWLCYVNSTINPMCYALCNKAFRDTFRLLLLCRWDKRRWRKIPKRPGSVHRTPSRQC
The experiment in a line: Inhibition of human muscarinic M1 receptor at 10 uM.

In data set [6] the target is T3, Muscarinic acetylcholine receptor M2 (Homo sapiens, UniProt P08172).
T3 sequence (P08172 whole entry): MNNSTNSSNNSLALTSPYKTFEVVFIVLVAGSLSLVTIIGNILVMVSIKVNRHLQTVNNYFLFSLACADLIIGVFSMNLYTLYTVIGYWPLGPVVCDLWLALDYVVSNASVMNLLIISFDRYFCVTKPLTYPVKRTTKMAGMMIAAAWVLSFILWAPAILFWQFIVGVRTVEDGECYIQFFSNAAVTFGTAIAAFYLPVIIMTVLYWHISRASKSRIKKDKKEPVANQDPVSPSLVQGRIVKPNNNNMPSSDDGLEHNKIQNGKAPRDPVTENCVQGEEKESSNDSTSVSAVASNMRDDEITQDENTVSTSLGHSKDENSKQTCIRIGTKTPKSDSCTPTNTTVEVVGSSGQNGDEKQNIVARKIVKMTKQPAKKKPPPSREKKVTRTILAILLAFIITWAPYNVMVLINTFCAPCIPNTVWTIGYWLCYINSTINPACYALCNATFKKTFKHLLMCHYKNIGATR
The experiment in a line: Inhibition of human muscarinic M2 receptor at 10 uM.

In another data set the target is Mu-type opioid receptor (Homo sapiens, UniProt P35372). Kind of data set: Inhibition of human mu-opioid receptor at 10 uM.
Mu-type opioid receptor, sequence (P35372 whole entry): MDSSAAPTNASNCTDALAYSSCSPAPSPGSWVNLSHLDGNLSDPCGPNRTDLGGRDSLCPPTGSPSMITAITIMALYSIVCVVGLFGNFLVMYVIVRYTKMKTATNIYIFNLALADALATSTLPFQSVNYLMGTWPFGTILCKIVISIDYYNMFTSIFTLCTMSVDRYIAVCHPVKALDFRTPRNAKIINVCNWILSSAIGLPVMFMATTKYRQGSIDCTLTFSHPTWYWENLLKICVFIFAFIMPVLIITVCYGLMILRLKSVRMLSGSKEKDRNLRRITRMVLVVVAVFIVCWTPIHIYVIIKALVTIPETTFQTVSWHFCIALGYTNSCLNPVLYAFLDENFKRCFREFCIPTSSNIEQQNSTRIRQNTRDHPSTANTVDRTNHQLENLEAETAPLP

Regarding `O=c1ccc(CN2CCN([C@H]3CC[C@@](O)(c4cccc(C(F)(F)F)c4)CC3)CC2)c[nH]1`, the result in the data set on HEK293 was inactive. Besides, in data set [1], the inhibition result is “Active”. Moreover, the Activity result with T47D [2], in the data set with MCF7, with MDA-MB-231, in the data set with SK-OV-3 and in the data set with T47D [3] was “Non-Toxic” in each case. In addition, the “inhibition (INH)” value (in [4]; in data set [5]; in [6]; on Mu-type opioid receptor) was “Not Active” each time.
